In ChEMBL document CHEMBL3739352, “Anticonvulsant activity, crystal structures, and preliminary safety evaluation of N-trans-cinnamoyl derivatives of selected (un)modified aminoalkanols” (Eur J Med Chem, 2016):
The source made the active and inactive calls. The calls are words filed in the database; no cut-off is given here.

Legend:
Mus musculus [1] = experiment: Neurotoxicity in albino Carworth Farms No.1 mouse at 100 mg/kg, ip after 0.5 hrs by rotarod test; assay type: toxicity, organism-based; conditions: in vivo
Outline: (§1)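 Mice (albino Carworth Farms No.1) were dosed i.p. at 30, 100 or 300 mg/kg in 0.5% methylcellulose. They were tested 0.5 and 4 h later on a 1-inch knurled rod rotating at 6 rpm. Neurotoxicity was scored if a mouse could not stay on the rod for at least 1 min in each of three trials. Results are given as animals toxic/animals tested, with deaths noted.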

Mus musculus [2] = experiment: Anticonvulsant activity in albino Carworth Farms No.1 mouse assessed as protection against subcutaneous dosed pentetrazol-induced seizures at 300 mg/kg, ip after 4 hrs; assay type: functional, organism-based
Outline: (§2)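 Mouse i.p. screen in Carworth Farms No.1 albino mice at 30, 100 or 300 mg/kg in 0.5% methylcellulose. Testing was at 0.5 and 4 h after injection, by maximal electroshock or by subcutaneous pentetrazol challenge. Scoring was number protected / number used.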

Mus musculus [3] = experiment: Neurotoxicity in albino Carworth Farms No.1 mouse at 30 mg/kg, ip after 0.5 hrs by rotarod test; assay type: toxicity, organism-based; conditions: in vivo; outline: as §1
Mus musculus [4] = experiment: Anticonvulsant activity in albino Carworth Farms No.1 mouse assessed as protection against subcutaneous dosed pentetrazol-induced seizures at 300 mg/kg, ip after 0.5 hrs; assay type: functional, organism-based; outline: as §2
Mus musculus [5] = experiment: Anticonvulsant activity in albino Carworth Farms No.1 mouse assessed as protection against subcutaneous dosed pentetrazol-induced seizures at 30 mg/kg, ip after 0.5 hrs; assay type: functional, organism-based; outline: as §2
Mus musculus [6] = experiment: Anticonvulsant activity in albino Carworth Farms No.1 mouse assessed as protection against maximal electroshock-induced seizures at 100 mg/kg, ip after 0.5 hrs; assay type: functional, organism-based; outline: as §2
Mus musculus [7] = experiment: Anticonvulsant activity in albino Carworth Farms No.1 mouse assessed as protection against maximal electroshock-induced seizures at 30 mg/kg, ip after 4 hrs; assay type: functional, organism-based; outline: as §2
Salmonella typhimurium [8] = experiment: Mutagenicity in Salmonella typhimurium TA98 assessed as number of revertants at 1000 ug/plate by Ames test (reference value: 23 +/- 3); assay type: toxicity, organism-based; conditions: salmonella enterica subsp. enterica serovar typhimurium
Salmonella typhimurium [9] = experiment: Mutagenicity in Salmonella typhimurium TA1535 assessed as assessed as mutagenic index at 500 ug/plate by Ames test; assay type: toxicity, organism-based; conditions: salmonella enterica subsp. enterica serovar typhimurium
Salmonella typhimurium [10] = experiment: Mutagenicity in Salmonella typhimurium TA98 assessed as mutagenic index at 20 ug/plate by Ames test; assay type: toxicity, organism-based; conditions: salmonella enterica subsp. enterica serovar typhimurium
Salmonella typhimurium [11] = experiment: Mutagenicity in Salmonella typhimurium TA98 assessed as mutagenic index at 100 ug/plate by Ames test; assay type: toxicity, organism-based; conditions: salmonella enterica subsp. enterica serovar typhimurium
Salmonella typhimurium [12] = experiment: Mutagenicity in Salmonella typhimurium TA98 assessed as mutagenic index at 1000 ug/plate by Ames test; assay type: toxicity, organism-based; conditions: salmonella enterica subsp. enterica serovar typhimurium
Mus musculus [13] = experiment: Neurotoxicity in albino Carworth Farms No.1 mouse at 30 mg/kg, ip after 4 hrs by rotarod test; assay type: toxicity, organism-based; conditions: in vivo; outline: as §1
Mus musculus [14] = experiment: Neurotoxicity in albino Carworth Farms No.1 mouse at 100 mg/kg, ip after 4 hrs by rotarod test; assay type: toxicity, organism-based; conditions: in vivo; outline: as §1
[15] = Lipophilicity of the compound using 85% methanol in water at 1 mg/ml by RT-TLC analysis; assay type: physicochemical; conditions: buffer
Outline: (§3)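 Reversed-phase TLC with a methanol–water mobile phase at the stated methanol content (v/v). Compounds were spotted from 1 mg/mL methanol solutions after 1 h chamber saturation and located under UV light. Rf was measured and RM = log(1/Rf − 1) calculated.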

[16] = Lipophilicity of the compound using 75% methanol in water at 1 mg/ml by RT-TLC analysis; assay type: physicochemical; conditions: buffer; outline: as §3
Salmonella typhimurium [17] = experiment: Mutagenicity in Salmonella typhimurium TA98 assessed as number of revertants at 100 ug/plate by Ames test (reference value: 23 +/- 3); assay type: toxicity, organism-based; conditions: salmonella enterica subsp. enterica serovar typhimurium
Salmonella typhimurium [18] = experiment: Mutagenicity in Salmonella typhimurium TA98 assessed as number of revertants at 20 ug/plate by Ames test (reference value: 23 +/- 3); assay type: toxicity, organism-based; conditions: salmonella enterica subsp. enterica serovar typhimurium
Salmonella typhimurium [19] = experiment: Mutagenicity in Salmonella typhimurium TA98 assessed as number of revertants at 4 ug/plate by Ames test (reference value: 23 +/- 3); assay type: toxicity, organism-based; conditions: salmonella enterica subsp. enterica serovar typhimurium
Salmonella typhimurium [20] = experiment: Mutagenicity in Salmonella typhimurium TA1535 assessed as number of revertants at 1000 ug/plate by Ames test (reference value: 10 +/- 3); assay type: toxicity, organism-based; conditions: salmonella enterica subsp. enterica serovar typhimurium
Rattus norvegicus [21] = experiment: Neurotoxicity in Sprague-Dawley rat at 30 mg/kg, po after 2 hrs; assay type: toxicity, organism-based; conditions: in vivo
Outline: (§4)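 Sprague-Dawley rats were given 30 mg/kg orally in 0.5% methylcellulose. Neurotoxicity was checked at 0.25, 0.5, 1.0, 2.0 and 4 h after dosing. Results are given as number of rats showing neurotoxicity/number tested.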

Rattus norvegicus [22] = experiment: Neurotoxicity in Sprague-Dawley rat at 30 mg/kg, po after 1 hr; assay type: toxicity, organism-based; conditions: in vivo; outline: as §4
Rattus norvegicus [23] = experiment: Neurotoxicity in Sprague-Dawley rat at 30 mg/kg, po after 0.5 hrs; assay type: toxicity, organism-based; conditions: in vivo; outline: as §4
Rattus norvegicus [24] = experiment: Anticonvulsant activity in Sprague-Dawley rat assessed as protection against maximal electroshock-induced seizures at 30 mg/kg, po after 4 hrs; assay type: functional, organism-based
Outline: (§5)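 Sprague-Dawley rats were given 30 mg/kg p.o. in 0.5% methylcellulose. Maximal electroshock was applied at 0.25, 0.5, 1.0, 2.0 and 4 h after dosing. Results are reported as number of rats protected / number tested.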

Rattus norvegicus [25] = experiment: Anticonvulsant activity in Sprague-Dawley rat assessed as protection against maximal electroshock-induced seizures at 30 mg/kg, po after 2 hrs; assay type: functional, organism-based; outline: as §5
Rattus norvegicus [26] = experiment: Anticonvulsant activity in Sprague-Dawley rat assessed as protection against maximal electroshock-induced seizures at 30 mg/kg, po after 0.5 hrs; assay type: functional, organism-based; outline: as §5
Mus musculus [27] = experiment: Anticonvulsant activity in albino Carworth Farms No.1 mouse assessed as protection against 6-Hz electroshock-induced seizures at 100 mg/kg, ip after 2 hrs; assay type: functional, organism-based
Outline: (§6)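 Carworth Farms No.1 albino mice were dosed i.p. at 100 mg/kg (0.5% methylcellulose solution or suspension). 6-Hz seizures were induced at 32 mA at 0.25, 0.5, 1.0, 2.0 and 4 h after injection. Results are given as animals protected / animals tested.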

Mus musculus [28] = experiment: Anticonvulsant activity in albino Carworth Farms No.1 mouse assessed as protection against 6-Hz electroshock-induced seizures at 100 mg/kg, ip after 1 hr; assay type: functional, organism-based; outline: as §6
[29] = Hepatotoxicity against human HepG2 cells assessed as cell viability at 10 uM after 24 hrs by MTT assay relative to control; assay type: toxicity, cell-based; conditions: read-out: Activity
Outline: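 HepG2 cells (EMEM, 10% FBS, 37 °C, 5% CO₂) were seeded at 1 × 10⁴ per well and cultured overnight. They were then exposed to increasing compound concentrations for 24 h. MTT reagent was added for 3 h and formazan crystals dissolved before reading. Data are mean ± SD of at least three independent experiments, relative to untreated control.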

HepG2 = experiment: Cytotoxicity against human HepG2 cells assessed as change in cell morphology after 48 hrs by inverted microscopic analysis; assay type: cell-based; conditions: hepg2, 48 h
Outline: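 HepG2 cells in EMEM with 10% FBS and antibiotics were seeded at 5 × 10⁴ cells/cm². After 24 h the medium was replaced with fresh medium with or without compound. After 48 h, cells were imaged under interference modulation contrast at 37 °C, 5% CO₂.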

[30] = Neurotoxicity in ip dosed albino Carworth Farms No.1 mouse after 0.25 hrs by rotarod test; assay type: toxicity, organism-based; conditions: in vivo
in vitro [31] = conditions: human, HepG2 cells
in vitro [32] = conditions: human, HepG2 cells; remark: listed apart in the source
in vitro [33] = conditions: human, HepG2 cells; remark: listed apart in the source

Row | Rm [15] | Rm [16] | Compound | Activity (Mus musculus [1]) | Activity (Mus musculus [2]) | Activity (Mus musculus [3]) | Activity (Mus musculus [4]) | Activity (Mus musculus [5]) | Activity (Mus musculus [6]) | Activity (Mus musculus [7]) | Activity (Salmonella typhimurium [8]) | Activity_index (Salmonella typhimurium [9]) | Activity_index (Salmonella typhimurium [10]) | Activity_index (Salmonella typhimurium [11]) | Activity_index (Salmonella typhimurium [12]) | Activity (Mus musculus [13]) | Activity (Mus musculus [14]) | Activity (Salmonella typhimurium [17]) | Activity (Salmonella typhimurium [18]) | Activity (Salmonella typhimurium [19]) | Activity (Salmonella typhimurium [20]) | other results
1 | -0.29 | -0.19 | CCC(CO)NC(=O)/C=C/c1ccccc1 (racemic) | Non-toxic | inactive | Non-toxic | Active | inactive | inactive | inactive | 19 | 1.3 | 1 | 1 | 0.8 | Non-toxic | Non-toxic | 22 | 24 | 21 | 13 | 
2 | -0.39 | -0.27 | CC(CO)NC(=O)/C=C/c1ccccc1 (racemic) | Non-toxic | inactive | Non-toxic | Active | inactive | Active | inactive | 18 | 0.8 | 0.9 | 0.9 | 0.8 | Non-toxic | Non-toxic | 21 | 20 | 20 | 6 | Activity (Rattus norvegicus [21]): Non-toxic; Activity (Rattus norvegicus [22]): Non-toxic; Activity (Rattus norvegicus [23]): Non-toxic; Activity (Rattus norvegicus [24]): inactive; Activity (Rattus norvegicus [25]): inactive; Activity (Rattus norvegicus [26]): inactive; Activity (Mus musculus [27]): inactive; Activity (Mus musculus [28]): inactive; viability at 24 h, 10 µM [29]: 97.1%; Activity (HepG2): Non-toxic; TD50 at 0.25 h [30]: 223 mg/kg; viability at 24 h, 25 µM (in vitro [31]): 98%; viability at 24 h, 50 µM (in vitro [32]): 96%; viability at 24 h, 100 µM (in vitro [33]): 89%
3 | -0.18 | -0.09 | O=C(/C=C/c1ccccc1)N[C@H]1CCCC[C@@H]1O (racemic) | Toxic | inactive | Non-toxic | inactive | inactive | Active | inactive | 18 | 0.7 | 0.9 | 0.9 | 0.8 | Non-toxic | Non-toxic | 20 | 21 | 22 | 6 | 
4 | -0.25 | -0.18 | CCC(O)CNC(=O)/C=C/c1ccccc1 (racemic) | Non-toxic | inactive | Non-toxic | Active | inactive | inactive | inactive | 25 | 0.7 | 0.9 | 0.9 | 1.1 | Non-toxic | Non-toxic | 21 | 20 | 19 | 6 | Activity (Rattus norvegicus [21]): Non-toxic; Activity (Rattus norvegicus [22]): Non-toxic; Activity (Rattus norvegicus [23]): Non-toxic; Activity (Rattus norvegicus [24]): inactive; Activity (Rattus norvegicus [25]): inactive; Activity (Mus musculus [27]): inactive; Activity (Mus musculus [28]): inactive; viability at 24 h, 10 µM [29]: 94.5%; Activity (HepG2): Non-toxic; viability at 24 h, 25 µM (in vitro [31]): 97%; viability at 24 h, 50 µM (in vitro [32]): 92%; viability at 24 h, 100 µM (in vitro [33]): 89%
5 | -0.23 | -0.19 | O=C(/C=C/c1ccccc1)N1CCC(O)CC1 | Non-toxic |  | Non-toxic | Active | inactive | Active | inactive | 20 | 0.8 | 0.8 | 0.7 | 0.9 | Non-toxic | Non-toxic | 17 | 19 | 22 | 5 | Activity (Rattus norvegicus [21]): Non-toxic; Activity (Rattus norvegicus [22]): Non-toxic; Activity (Rattus norvegicus [23]): Non-toxic; Activity (Rattus norvegicus [24]): inactive; Activity (Rattus norvegicus [25]): inactive; Activity (Rattus norvegicus [26]): inactive
6 | -0.33 | -0.27 | CC(O)CNC(=O)/C=C/c1ccccc1 (racemic) | Non-toxic | inactive | Non-toxic | Active | inactive | inactive | inactive | 24 | 1.4 | 1 | 0.9 | 1 | Non-toxic | Non-toxic | 21 | 22 | 26 | 14 | Activity (Rattus norvegicus [21]): Non-toxic; Activity (Rattus norvegicus [22]): Non-toxic; Activity (Rattus norvegicus [23]): Non-toxic; Activity (Rattus norvegicus [24]): inactive; Activity (Rattus norvegicus [25]): inactive; Activity (Rattus norvegicus [26]): inactive; Activity (Mus musculus [27]): inactive; Activity (Mus musculus [28]): Active; viability at 24 h, 10 µM [29]: 97.3%; Activity (HepG2): Non-toxic; TD50 at 0.25 h [30]: 136 mg/kg; viability at 24 h, 25 µM (in vitro [31]): 99%; viability at 24 h, 50 µM (in vitro [32]): 98%; viability at 24 h, 100 µM (in vitro [33]): 85%
